{"source": "ChEMBL document CHEMBL1157325", "about": "“7alpha,20-epoxy-ent-kauranoids from Isodon parvifolius” (J Nat Prod, 2006)", "assay_type_in_all_cases": "functional, cell-based", "key": {"[1]": {"test_system": "K562", "assay": "Cytotoxicity against human K562 cells after 72 hrs by SRB assay", "settings": "K562, 72 h"}, "[2]": {"test_system": "A549", "assay": "Cytotoxicity against human A549 cells after 72 hrs by SRB assay", "settings": "A549, 72 h", "procedure,_shortened": "(§1)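 Adherent tumour cells seeded 24 h before treatment, then exposed continuously to a range of compound concentrations for 72 h. Cells were then fixed and stained with sulforhodamine B to read growth, and IC50 values were derived from the concentration series.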"}, "[3]": {"test_system": "HT-29", "assay": "Cytotoxicity against human HT29 cells after 72 hrs by SRB assay", "settings": "HT-29, 72 h", "procedure,_shortened": "as §1"}}}
{"smiles": "C=C1C(=O)[C@]23C[C@H]1CC[C@H]2[C@@]12CO[C@@]3(O)[C@@H](O)[C@@H]1[C@@](C)(CO)CC[C@@H]2O", "note": "[PARVIFOLINE C]", "values": [{"measurement": "IC50", "setting": "[1]", "result": 13.8, "unit": "µM"}]}
{"smiles": "C=C1C(=O)[C@]23[C@H](O)[C@H]1CC[C@H]2[C@@]12CO[C@@]3(O)[C@@H](O)[C@@H]1[C@@](C)(CO)CC[C@@H]2O", "note": "[PARVIFOLINE D]", "values": [{"measurement": "IC50", "setting": "[2]", "result": "> 100", "unit": "µM"}, {"measurement": "IC50", "setting": "[3]", "result": "> 100", "unit": "µM"}, {"measurement": "IC50", "setting": "[1]", "result": "> 100", "unit": "µM"}]}
{"smiles": "C=C1C(=O)[C@]23C[C@H]1[C@@H](O)C=C2[C@@]12CO[C@@]3(O)[C@@H](O)[C@@H]1C(C)(C)CC[C@@H]2O", "note": "[PARVIFOLINE F]", "values": [{"measurement": "IC50", "setting": "[2]", "result": "> 100", "unit": "µM"}, {"measurement": "IC50", "setting": "[3]", "result": "> 100", "unit": "µM"}, {"measurement": "IC50", "setting": "[1]", "result": "> 100", "unit": "µM"}]}
{"smiles": "C=C1[C@@H]2C[C@@H](OC(C)=O)[C@H]3[C@@]45CO[C@@](O)(C(=O)[C@@H]4C(C)(C)CC[C@@H]5OC(C)=O)[C@]3(C2)[C@@H]1OC(C)=O", "note": "[PARVIFOLINE G]", "values": [{"measurement": "IC50", "setting": "[2]", "result": "> 100", "unit": "µM"}, {"measurement": "IC50", "setting": "[3]", "result": "> 100", "unit": "µM"}, {"measurement": "IC50", "setting": "[1]", "result": "> 100", "unit": "µM"}]}
{"smiles": "C=C1C(=O)[C@]23C[C@H]1C[C@H](OC(C)=O)[C@H]2[C@@]12CO[C@@]3(O)[C@@H](O)[C@@H]1C(C)(C)CC[C@@H]2O", "note": "[PARVIFOLINE H]", "values": [{"measurement": "IC50", "setting": "[2]", "result": "> 100", "unit": "µM"}, {"measurement": "IC50", "setting": "[3]", "result": "> 100", "unit": "µM"}, {"measurement": "IC50", "setting": "[1]", "result": "> 100", "unit": "µM"}]}
{"smiles": "C=C1C(=O)[C@]23C[C@H]1C[C@H](O)[C@H]2[C@@]12CO[C@@]3(O)[C@@H](O)[C@@H]1C(C)(C)CC[C@@H]2OC(C)=O", "note": "[PARVIFOLINE I]", "values": [{"measurement": "IC50", "setting": "[2]", "result": "> 100", "unit": "µM"}, {"measurement": "IC50", "setting": "[3]", "result": "> 100", "unit": "µM"}, {"measurement": "IC50", "setting": "[1]", "result": "> 100", "unit": "µM"}]}
{"smiles": "COC[C@H]1C(=O)[C@]23C[C@H]1C[C@H](OC(C)=O)[C@H]2[C@@]12CO[C@@]3(O)[C@@H](O)[C@@H]1C(C)(C)CC[C@@H]2O", "note": "[PARVIFOLINE J]", "values": [{"measurement": "IC50", "setting": "[2]", "result": "> 100", "unit": "µM"}, {"measurement": "IC50", "setting": "[3]", "result": "> 100", "unit": "µM"}, {"measurement": "IC50", "setting": "[1]", "result": "> 100", "unit": "µM"}]}
